Screening results (PubChem)
PAD4 FP inh: inhibitors of human PAD4 | Q9UM07 | recombinant PAD4, RCA probe fluorescence polarization | inhibition, % at 6.36 µM | 0.41% of 330,000 active;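 active means percent inhibition above a cutoff equal to the mean of all tested compounds plus 3 SD, cut at about 15% in these data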;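 further: 0% = PAD4 with RCA probe and DMSO and 100% = probe without PAD4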
Target sequence (Q9UM07 whole entry, looked up): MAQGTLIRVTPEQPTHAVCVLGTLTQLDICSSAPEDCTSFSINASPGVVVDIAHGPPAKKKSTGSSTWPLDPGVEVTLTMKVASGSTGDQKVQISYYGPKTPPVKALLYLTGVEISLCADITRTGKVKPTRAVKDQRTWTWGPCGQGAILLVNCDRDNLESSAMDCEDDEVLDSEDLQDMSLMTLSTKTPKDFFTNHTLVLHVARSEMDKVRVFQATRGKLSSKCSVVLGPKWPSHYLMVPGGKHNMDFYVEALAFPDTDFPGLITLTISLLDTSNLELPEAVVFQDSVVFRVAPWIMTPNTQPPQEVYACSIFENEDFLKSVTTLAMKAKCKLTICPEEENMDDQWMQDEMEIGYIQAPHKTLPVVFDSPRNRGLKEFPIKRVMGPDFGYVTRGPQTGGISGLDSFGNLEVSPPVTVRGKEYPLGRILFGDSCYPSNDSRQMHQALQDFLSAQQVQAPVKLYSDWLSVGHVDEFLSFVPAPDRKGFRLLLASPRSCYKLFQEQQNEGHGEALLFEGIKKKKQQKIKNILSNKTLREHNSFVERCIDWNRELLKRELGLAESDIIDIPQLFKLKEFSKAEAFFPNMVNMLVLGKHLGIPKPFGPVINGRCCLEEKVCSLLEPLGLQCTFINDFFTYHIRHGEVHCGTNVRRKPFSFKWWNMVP
TDP2 absorb: TDP2 (human) inhibition, absorbance primary screen; O95551; recombinant TDP2, T5PNP hydrolysis, p-nitrophenol absorbance 415 nm; inhibition, % at 12.8 µM; 0.34% of 370,000 active; AID 720702;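 active means inhibition above the mean of all tested compounds plus 3 SD, set per campaign, cut at about 25% in these data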;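 further: 0% = DMSO with enzyme and 100% = buffer with substrate but no TDP2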
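System – recombinant human TDP2 · Amount – 120 nM TDP2 per well · Buffer or medium – Mg2+-containing Tris-HCl buffer, pH 7.5 · Reagent – T5PNP substrate, 5 mM · Dosing – 12.8 µM single point, 1% DMSO · Incubation – 2 h at 37 °C · Measured by – epi absorbance · Read-out basis – percent inhibition · Benchmarks – high control without enzyme, low control DMSO plus TDP2 · Repeats – singlicate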
Apaf-1 inh: blocks human Apaf-1 apoptosome activity. O14727. reconstituted apoptosome caspase-3 activity, DEVD-Rh110 fluorescence. inhibition, % at 20 µM. 0.71% of 330,000 active; active means inhibition of at least 40% at 20 µM;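 further: plate controls were DMSO wells for no effect and DEVD-CHO caspase inhibitor wells for full effect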
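Assay system: Apoptosome proteins | Medium: pH 7.5 Hepes buffer with CHAPS, BSA, DTT | Also added: Cytochrome c and DEVD-Rh110 substrate | Times: 30 min plus 50 min, RT | Detection: Rhodamine 110 fluorescence at Ex 480/Em 540 nm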
CTSL1 counter: counter-screen for PFM18AAP inhibitors: inhibitors of F. hepatica cathepsin L1. recombinant F. hepatica cathepsin L1, Z-Leu-Arg-MCA fluorescence. inhibition, % at 5.96 µM. 0.49% of 300,000 active. AID 1906;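 active means inhibition above the mean of all tested compounds plus 3 SD, set per screening campaign, cut at about 17% in these data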;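 further: 0% = plate median of test compound wells and 100% = 1 µM Z-Phe-Ala-diazomethylketone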
GSTO1 counter: GSTO1 inhibition, counter-screen for RBBP9 inhibitors; 1.1% of 300,000 active; recombinant GSTO1, activity-based probe fluorescence polarization; inhibition, % at 5.96 µM;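 active means inhibition above the campaign mean inhibition plus 3 SD, cut at about 35% in these data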;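 further: 0% = GSTO1-1 with DMSO and 100% = wells lacking GSTO1-1 enzyme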
Apaf-1 inh conf2: confirmation of Apaf-1 inhibitors; AID 504614; inhibition, % at 20 µM; shares compounds with Apaf-1 inh; reconstituted apoptosome, caspase-3 DEVD-Rh110 fluorescence; 25% of 1,800 active;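 active means mean inhibition of at least 40% at 20 µM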;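 further: plate controls were DMSO wells for no effect and DEVD-CHO caspase inhibitor control wells for full effect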
Rh110 interf inh: counter-screen for Apaf-1 inhibitors: fluorescence interference; shares compounds with Apaf-1 inh; Rh110 fluorescence interference, quenched caspase reaction; activation (fluorescence interference), % at 20 µM; 1,800 tested, under 10 active; AID 504615;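 active means signal rise of 40% or more at 20 µM, treated as a fluorescence artifact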
Fluor interf inh: Apaf-1 inhibitor counter-screen fluorescence artifact; shares compounds with Apaf-1 inh; fluorescence interference counterscreen, Apaf-1 assay format; IC50, µM; 460 tested, under 10 active; call rule not given here
* = called active by the depositor; x = no result given. This is a sample that favours compounds with a hit; in the whole collection about 1.8% have one here.

SMILES	PAD4 FP inh	TDP2 absorb	Apaf-1 inh	CTSL1 counter	GSTO1 counter	Apaf-1 inh conf2	Rh110 interf inh	others
Cc1cc2c(nc1C)CCCN2S(=O)(=O)c1ccc(C(F)(F)F)cc1	x	5	x	x	x	x	x
CC1CCN(S(=O)(=O)c2ccc3c4c2CC(=O)N4CC(C)S3)CC1 (stereo not given)	-5	5	94*	31*	28	86*	-1	Fluor interf inh=>100
COC(=O)C1CN(CCc2ccccc2)CCS(=O)(=O)N1Cc1ccccc1F (stereo not given)	x	-11	x	x	x	x	x
Cc1ccc(NC(=S)NNC(=O)CSc2nc3sc4c(c3c(=O)n2-c2ccccc2)CCCC4)cc1	x	11	x	x	x	x	x
CCCC[C@H]1C2CC(OC(=O)Nc3ccccc3C(F)(F)F)C(C2)[C@H]2CCCCN21 (stereo not given in full)	x	4	x	x	x	x	x
COC(=O)[C@H](CC(C)C)N(CCCc1cn(CC2CCCCC2)nn1)S(=O)(=O)c1ccc(F)cc1Br	x	-3	x	x	x	x	x
CC(C)(C)c1ccc(-c2cn(C[C@H](Cc3ccccc3)n3c(=O)c4ccccc4n3Cc3ccno3)nn2)cc1	x	7	x	x	x	x	x
CC/C(=N/Nc1cccc(C)c1)c1cnnc(SC)n1	-12	7	63*	-6	50*	13	5
CCC(=O)OCCNc1cc(Sc2nc3ccccc3[nH]2)c2nonc2c1[N+](=O)[O-]	-10	-6	x	4	-17	x	x
O=C(Oc1ccc[nH]c1=O)c1cc([N+](=O)[O-])cc([N+](=O)[O-])c1	-3	12	93*	7	27	12	6
O=C(C=Cc1ccco1)c1ccc([N+](=O)[O-])cc1	x	1	x	x	x	x	x
O=C1CN(C(=O)COC(=O)CNC(=O)c2ccc(Cl)cc2)c2ccccc2N1	-1	-7	-2	1	8	x	x
O=C(C1CCC1)N1CCc2cc(S(=O)(=O)N3CCN(c4ccccc4F)CC3)ccc21	x	-3	x	x	x	x	x
Cc1nn(CCc2nn[nH]n2)c2nc(-c3ccc(C4CCCCC4)cc3)cc(C(F)(F)F)c12	-5	3	60*	11	-55	32	13
COCCN(C(=O)COC(=O)/C=C/c1ccc(C(F)(F)F)cc1)c1c(N)n(Cc2ccccc2)c(=O)[nH]c1=O	-1	-10	44*	7	-5	6	3
CN(Cc1ccccc1)C(=O)CN1C(=O)NC(C)(c2ccc(C(C)(C)C)cc2)C1=O (stereo not given)	1	-2	42*	0	-1	20	4
COC(=O)Cc1nnn2c1[C@H](C)[C@@H](OC)c1ccc(C(F)(F)F)cc1-2	x	5	x	x	x	x	x
COc1cccc(C(=O)N[C@H](C(=O)N2CCC[C@H]2C(=O)NC2CCCC2)c2ccccc2)c1	x	-2	x	x	x	x	x
CCN(CC)C(=O)O[C@H]1CC[C@@]23CCCN2C(=O)CCC[C@H]3[C@H]1C	x	-3	x	x	x	x	x
O=c1[nH]cnc2nn(C3OC(CO)C(O)C3O)nc12 (stereo not given)	x	-5	x	x	x	x	x
COc1ccc(CC(=O)N(C)CC(=O)Nc2c(C)cccc2C)cc1S(=O)(=O)N1CCOCC1	-5	1	60*	x	x	39	5
O=C(NCCc1ccccc1)OCc1cn(Cc2cc(F)cc(F)c2)nn1	x	-3	x	x	x	x	x
Cc1cccc(NC(=O)c2ccccc2NC(=O)Cc2ccccc2)c1C	-2	14	-6	-2	-1	x	x
COc1cccc2c1[C@@H]1CN(CCCCn3c(=O)[nH]c4c(sc5ncc(-c6ccccc6)nc54)c3=O)C[C@@H]1CO2	-2	4	48*	-1	-4	22	11
CC(C)c1[nH]nc2c1C(c1cccc(C(F)(F)F)c1)NC2=O (stereo not given)	x	1	x	x	x	x	x
SMILES	PAD4 FP inh	TDP2 absorb	Apaf-1 inh	CTSL1 counter	GSTO1 counter	Apaf-1 inh conf2	Rh110 interf inh	others
CC(=O)Nc1c(S(=O)(=O)c2ccccc2)c2nc3ccccc3nc2n1Cc1ccccc1	1	2	60*	2	1	10	-7
Cc1ccc(C(=O)Nc2nc(-c3ccccn3)cs2)s1	2	-16	1	x	x	x	x
Cc1[nH]n(-c2ccccc2)c(=O)c1/C=N/Nc1nncc(-c2ccccc2)n1	-5	-17	81*	6	3	89*	10	Fluor interf inh=>100
CCCCCc1ccc(OCCCC[n+]2cccc(C)c2)c(CCCCC)c1	4	1	61*	1	18	40*	9	Fluor interf inh=>100
O=C(NCCC1=CCCCC1)C1CCN(S(=O)(=O)c2ccccc2[N+](=O)[O-])CC1	x	-9	x	x	x	x	x
C#CCOCCOCCOCCNc1nc(N2CCN(C(=O)CCCCCCCCCCNC(=O)[C@@H]([C@H](C)O)n3cc(C)nn3)CC2)nc(N2CCN(C(=O)CCCCCCCCCCNC(=O)[C@@H]([C@H](C)O)n3cc(C)nn3)CC2)n1	4	-18	30	-1	2	x	x
Nc1nnc(SCC(=O)Nc2cccnc2Cl)s1	-6	12	6	1	7	x	x
Nc1[nH]c(C(=O)c2ccc(Br)cc2)c(-c2ccccc2Cl)c1C(=O)NCCc1c[nH]c2ccccc12	x	2	x	x	x	x	x
O=C(Cc1cc(=O)[nH][nH]1)N/N=C/c1c(F)cccc1Cl	-16	5	25	-1	34	x	x
COC(=O)c1cccc(OC[C@@H](O)CN2CCC(C(O)(c3ccccc3)c3ccccc3)CC2)c1	x	-19	x	x	x	x	x
CCN(CC)CCOC(=O)c1ccc(N/C=C(/C#N)c2nc(-c3ccc4c(c3)OCO4)cs2)cc1	-3	9	60*	3	6	63*	4	Fluor interf inh=>100
CCCC1CCC2(CC1)CCC2OC(=S)NCc1cccc(F)c1 (stereo not given)	x	2	x	x	x	x	x
CCN1CCN(c2ccc(S(=O)(=O)N3CCOCC3)cc2NC(=O)CC(C)C)CC1	-3	-4	50*	x	x	37	4
COc1cc(OC)c2c(-c3ccccc3)cc(=O)oc2c1C(CCN1CCCCC1)c1ccc(N(C)C)cc1 (stereo not given)	-7	x	54*	0	0	25	0
CC1CCN(C2=C(NS(=O)(=O)c3ccc(Cl)cc3)C(=O)c3ccccc3C2=O)CC1	-7	-1	46*	3	31	15	-21
Cc1ccc2cc(C(c3nnnn3Cc3ccccc3)N3CCc4ccccc43)c(=O)[nH]c2c1 (stereo not given)	-8	12	43*	3	1	18	4
Oc1cccc2c(NC(=S)Nc3ccc(OC(F)F)cc3)cccc12	-8	4	65*	-3	7	18	10
C#CCOCCOCCOCCNc1nc(N2CCN(C(=O)CCCCCCCCCCNC(=O)[C@H](CCCCN)n3cc(CCO)nn3)CC2)nc(N2CCN(C(=O)CCCCCCCCCCNC(=O)[C@@H]([C@H](C)O)n3cc(C)nn3)CC2)n1	-3	x	59*	2	-2	31	6
CCN(CC)c1nc(C#N)nc(N(CC)CC)n1	x	4	6	x	x	x	x
